What was measured:
[1] = Inhibition of Schistosoma mansoni purine nucleoside phosphorylase
In short: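 Coupled spectrophotometric assay with 5 nM SmPNP (as monomer) in 50 mM potassium phosphate, pH 7.4, with 10 uM inosine and xanthine oxidase 40 milliunits/mL. Uric acid formation read at 293 nm, 25°C, in triplicate. IC50 obtained from rates at six or more inhibitor concentrations. Values are means of at least three independent experiments.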

[2] = Selectivity ratio of IC50 for human purine nucleoside phosphorylase to IC50 for Schistosoma mansoni purine nucleoside phosphorylase
[3] = biological target: T1, Purine nucleoside phosphorylase (Homo sapiens, UniProt P00491); experiment: Inhibition of human purine nucleoside phosphorylase
T1 sequence (P00491 whole entry): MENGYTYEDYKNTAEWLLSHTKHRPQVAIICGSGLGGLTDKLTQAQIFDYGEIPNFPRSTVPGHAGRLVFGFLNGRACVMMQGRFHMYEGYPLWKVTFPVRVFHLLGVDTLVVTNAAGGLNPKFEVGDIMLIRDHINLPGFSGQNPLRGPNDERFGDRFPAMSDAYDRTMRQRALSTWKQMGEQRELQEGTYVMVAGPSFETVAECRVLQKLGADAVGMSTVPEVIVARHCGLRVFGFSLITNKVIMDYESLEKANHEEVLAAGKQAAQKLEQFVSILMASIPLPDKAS

| IC50 [1] | Ratio IC50 [2] | IC50 [3] | SMILES |
| --- | --- | --- | --- |
| 95 µM | 3.3 | 315 µM | Nc1nc2c(ccn2[C@H]2O[C@@H](CO)[C@H](O)[C@@H]2O)c(=S)[nH]1 |
| 1.4 µM | – | – | Nc1nc2c(Cc3ccccc3)c[nH]c2c(=O)[nH]1 |
| 47 µM | 6.4 | 300 µM | O=c1nc[nH]c2c([C@H]3O[C@@H](CO)[C@H](O)[C@@H]3O)[nH]nc12 |
| 0.8 µM | 0.25 | 0.2 µM | Nc1nc2c(Cc3cccnc3)c[nH]c2c(=O)[nH]1 [PELDESINE] |

More lines, now with the values behind:

| SMILES | IC50 [1] | Ratio IC50 [2] | IC50 [3] |
| --- | --- | --- | --- |
| Nc1nc2c(Cc3ccncc3)c[nH]c2c(=O)[nH]1 | 3 µM | 0.033 | 0.1 µM |
| Nc1nc2c(Cc3cccc(Cl)c3)c[nH]c2c(=O)[nH]1 | 0.5 µM | 0.1 | 0.05 µM |
| Nc1nc2c(Cc3ccccn3)c[nH]c2c(=O)[nH]1 | 7 µM | 0.003 | 0.023 µM |
| CC(C)c1ccc(Cc2c[nH]c3c(=O)[nH]c(N)nc23)cc1 | 0.15 µM | 1.8 | 0.27 µM |
| Nc1ncnc2c1ccn2[C@H]1O[C@@H](CO)[C@H](O)[C@@H]1O | 200 µM | 1.5 | 300 µM |
| Nc1nc2c(Cc3ccc(OCc4ccccc4)cc3)c[nH]c2c(=O)[nH]1 | 0.5 µM | 0.6 | 0.3 µM |

— ChEMBL document CHEMBL1157547, “Structural basis for selective inhibition of purine nucleoside phosphorylase from Schistosoma mansoni: kinetic and structural studies” (Bioorg Med Chem, 2010)
